Most compounds without a hit are left out; they make up all but 5.1% or so of the library.
STAT1 inh: inhibitors of IFN-gamma induced STAT1 signaling; hit rate 0.35% among 200,000; inhibition, % at 5.5 µM; NIH 3T3 STAT1-luciferase reporter, luminescence;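 active means inhibition above a set limit, the mean inhibition across all tested compounds plus 3 SD, cut at about 34% in these data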;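 further: 0% = IFN-gamma with DMSO and 100% = IFN-gamma with 300 µM nifuroxazide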
APP 5'UTR act: APP 5'UTR luciferase reporter activation. hit rate 1% among 190,000. AID 1276. activation, % at 2 µM. SH-SY5Y APP 5'UTR luciferase reporter, luminescence; zero percent = DMSO vehicle wells;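 active means activation above a set limit, based on mean plus 3 SD of controls, cut at about 140% in these data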
STAT1 activator: increases IFN-gamma driven STAT1 reporter signal | NIH 3T3 STAT1-luciferase reporter, luminescence; 100% = IFN-gamma alone, no compound | activation (% of control), % at 5.5 µM | hit rate 2.6% among 200,000 | AID 932;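 active means activation above the screen-wide mean activation plus 3 SD, cut at about 130% in these data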;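 further: raw ratio to IFN-gamma control signal so 100% means no change and 0% no light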
NF-kB expr up: compounds increasing NF-kB expression in human neuronal cells. NF-kB reporter expression; stronger effect = higher value. fold change at 12.5 µM. hit rate 1.6% among 190,000; in the data active means fold change above about 3.3
STAT3 activator: activators of IL-6 induced STAT3 signaling; U3A cells, IL-6 STAT3-luciferase reporter, luminescence; 100% = signal with IL-6 EC80 alone; activation (% of control), % at 5.6 µM; hit rate 0.91% among 190,000;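 active means activation above the screen-wide mean of compound activation plus 3 SD, cut at about 130% in these data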;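 further: 0% = background luminescence of wells with medium and substrate only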
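Test system: Human STAT1-deficient U3A cells with stable STAT3-luciferase reporter | Also added: Interleukin-6, 33 ng/mL | Timing: Compound pre-incubation 1 h before IL-6, then 6 h stimulation at 37 °C | Technique: Luciferase reporter luminescence | Read-out: Percent of IL-6-only median luminescence | Benchmarks: IL-6-only wells as 100% reference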
STAT3 inh-1: inhibitors of IL-6 induced STAT3 signaling. hit rate 0.89% among 190,000. AID 862. inhibition, % at 5.5 µM. U3A cells, IL-6 STAT3-luciferase reporter, luminescence; host cell line lacks STAT1;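 active means inhibition above the mean inhibition across all screened compounds plus 3 SD, cut at about 44% in these data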;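 further: 0% = DMSO only wells and 100% = 100 µM nifuroxazide control wells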
STAT3 inh-2: confirmation of STAT3 signaling inhibitors | inhibition, % at 5.7 µM | shares compounds with STAT3 inh-1 | U3A cells, IL-6 STAT3 luciferase reporter, luminescence; cell line lacks STAT1 | hit rate 45% among 1,200;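 active means inhibition above the hit cutoff computed for the primary STAT3 screen, cut at about 44% in these data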;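 further: 0% = IL-6 plus DMSO and 100% = IL-6 plus nifuroxazide control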
NFkB inh 2: counter-screen for STAT3 inhibitors: NF-kappaB inhibition. hit rate 36% among 1,200. HEK293T NF-kB luciferase reporter, TNF-alpha induced. inhibition, % at 5.7 µM. shares compounds with STAT3 inh-1;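 active means inhibition above the mean of solvent-only control wells plus 3 SD, cutoff set per campaign, cut at about 13% in these data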;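 further: 0% = TNF-alpha with DMSO and 100% = TNF-alpha with MG high control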
STAT1 inh STAT3c: inhibits STAT1, counter-screen to STAT3 inhibitors. hit rate 27% among 1,200. inhibition, % at 5.7 µM. NIH 3T3 STAT1-luciferase reporter, IFN-gamma induced, luminescence. shares compounds with STAT3 inh-1;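 active means inhibition above the mean plus 3 SD of solvent-only control wells, limit set per screening run, cut at about 16% in these data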;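 further: 0% = DMSO with IFN-gamma and 100% = nifuroxazide control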
* = called active by the depositor.

Results for CCN1CCN(C(=O)c2cc(COc3ccc4ncccc4c3)on2)CC1 ?
STAT1 inh: 22; APP 5'UTR act: 6; STAT1 activator: 78; NF-kB expr up: 1.1; STAT3 activator: 65; STAT3 inh-1: 45*; STAT3 inh-2: 42; NFkB inh 2: 12; STAT1 inh STAT3c: 18*

What do the screens show for `CCCOc1ccc(-c2nnc(-c3ccco3)o2)cc1`?
STAT1 inh: 29; APP 5'UTR act: 104; STAT1 activator: 73; NF-kB expr up: 2.8; STAT3 activator: 38; STAT3 inh-1: 78*; STAT3 inh-2: 43; NFkB inh 2: 1; STAT1 inh STAT3c: -50

Results for CCOc1cc(/C=C2\CCC/C(=C\c3cc(Cl)c(O)c(OCC)c3)C2=O)cc(Cl)c1O ?
STAT1 inh: 1; APP 5'UTR act: -6; STAT1 activator: 99; NF-kB expr up: 1.1; STAT3 activator: 106; STAT3 inh-1: -3

What do the screens show for `Clc1ccc(CSc2nnc(Cn3cnc4ccccc43)o2)cc1`?
STAT1 inh: 12; APP 5'UTR act: 5; STAT1 activator: 102; NF-kB expr up: 0.82; STAT3 activator: 48; STAT3 inh-1: 63*; STAT3 inh-2: 45*; NFkB inh 2: 12; STAT1 inh STAT3c: 8

Results for Cc1cc(C)nc(SCC(=O)Nc2ccc(N3CCOCC3)c(Cl)c2)n1 ?
STAT1 inh: 22; APP 5'UTR act: -9; STAT1 activator: 80; NF-kB expr up: 1.1; STAT3 activator: 63; STAT3 inh-1: 45*; STAT3 inh-2: 51*; NFkB inh 2: 12; STAT1 inh STAT3c: 24*

What do the screens show for `COc1ccc(/C=C/C(=O)c2ccc[nH]2)cc1OC`?
STAT1 inh: -32; APP 5'UTR act: 53; STAT1 activator: 130*; NF-kB expr up: 2.6; STAT3 activator: 121; STAT3 inh-1: -29

What do the screens show for `CCn1cnc2cc(NCc3ccc(N(C)C)cc3)ccc21`?
STAT1 inh: -26; APP 5'UTR act: 46; STAT1 activator: 122; NF-kB expr up: 0.51; STAT3 activator: 107; STAT3 inh-1: 1

How did CCc1nnc(NC(=O)c2cccc(OC)c2)s1 do in these assays?
STAT1 inh: -40; APP 5'UTR act: 101; STAT1 activator: 137*; NF-kB expr up: 2.7; STAT3 activator: 86; STAT3 inh-1: 18

How did CC1(C)CC(=O)C=C(NC2=CC3OC(c4ccccc4)OCC3OC2=O)C1 (stereo not drawn) do in these assays?
STAT1 inh: 15; APP 5'UTR act: -19; STAT1 activator: 86; NF-kB expr up: 1; STAT3 activator: 63; STAT3 inh-1: 45*; STAT3 inh-2: 42; NFkB inh 2: 23*; STAT1 inh STAT3c: 18*

How did Cc1ccc(-c2ccc(CCC(=O)O)n2NC(N)=S)cc1 do in these assays?
STAT1 inh: 4; APP 5'UTR act: 6; STAT1 activator: 96; NF-kB expr up: 1.1; STAT3 activator: 96; STAT3 inh-1: 9

How did COC(=O)CCCc1nc2ccccc2s1 do in these assays?
STAT1 inh: -1; APP 5'UTR act: -1; STAT1 activator: 101; NF-kB expr up: 1.2; STAT3 activator: 95; STAT3 inh-1: 12

What do the screens show for `Cc1ccc(C(=O)NCC(=O)N2CCN(S(=O)(=O)c3cccs3)CC2)s1`?
STAT1 inh: 3; APP 5'UTR act: -4; STAT1 activator: 96; NF-kB expr up: 1.4; STAT3 activator: 94; STAT3 inh-1: 10

How did COc1ccc(C)cc1NC(=O)NC(C)c1ccncc1 (stereo not drawn) do in these assays?
STAT1 inh: 5; APP 5'UTR act: 6; STAT1 activator: 96; NF-kB expr up: 1.1; STAT3 activator: 107; STAT3 inh-1: -6

What do the screens show for `O=C(Nc1cc([N+](=O)[O-])ccc1N1CCOCC1)c1ccco1`?
STAT1 inh: -4; APP 5'UTR act: 3; STAT1 activator: 101; NF-kB expr up: 1.2; STAT3 activator: 97; STAT3 inh-1: 8

What do the screens show for `Cc1ccccc1OCc1n(CC(=O)OC2CC(C)CCC2C(C)C)c2ccccc2[n+]1C` (stereo not drawn)?
STAT1 inh: 0; APP 5'UTR act: -8; STAT1 activator: 99; NF-kB expr up: 0.45; STAT3 activator: 100; STAT3 inh-1: 2

How did Nc1cccc(-c2nc3cc(S(=O)(=O)c4ccc5oc(-c6cccc(N)c6)nc5c4)ccc3o2)c1 do in these assays?
STAT1 inh: -6; APP 5'UTR act: -17; STAT1 activator: 106; NF-kB expr up: 1; STAT3 activator: 93; STAT3 inh-1: 10

Results for Nc1c(C(=O)NC2CCCCC2)nsc1C(=O)OCC(=O)NC1CCCCC1 ?
STAT1 inh: 5; APP 5'UTR act: -9; STAT1 activator: 96; NF-kB expr up: 0.92; STAT3 activator: 58; STAT3 inh-1: 51*; STAT3 inh-2: 54*; NFkB inh 2: 12; STAT1 inh STAT3c: 0

Results for CCN(C(=O)/C=C/c1ccc2c(c1)OCO2)c1ccccc1 ?
STAT1 inh: -10; APP 5'UTR act: -2; STAT1 activator: 109; NF-kB expr up: 1.5; STAT3 activator: 86; STAT3 inh-1: 20

How did O=C(N/N=C/c1ccc[nH]1)c1ccccc1[N+](=O)[O-] do in these assays?
STAT1 inh: 3; APP 5'UTR act: -3; STAT1 activator: 98; NF-kB expr up: 1.1; STAT3 activator: 93; STAT3 inh-1: 11

Results for Nc1c(NC(=O)CC[n+]2ccccc2)cccc1[N+](=O)[O-] ?
STAT1 inh: -1; APP 5'UTR act: 18; STAT1 activator: 101; NF-kB expr up: 0.44; STAT3 activator: 106; STAT3 inh-1: -9

What do the screens show for `CCc1ccc(NC(=S)N(CCCN2CCN(C)CC2)Cc2cccs2)cc1`?
STAT1 inh: 13; APP 5'UTR act: 14; STAT1 activator: 89; NF-kB expr up: 1.1; STAT3 activator: 94; STAT3 inh-1: 7

What do the screens show for `Cc1ccc(/C=C/c2nnc(-c3cccs3)o2)cc1`?
STAT1 inh: 10; APP 5'UTR act: 2; STAT1 activator: 91; NF-kB expr up: 5.2*; STAT3 activator: 52; STAT3 inh-1: 64*; STAT3 inh-2: 24; NFkB inh 2: -9; STAT1 inh STAT3c: -40

Results for CCOc1ccc(N/C=C/C(=O)c2ccccc2)c([N+](=O)[O-])c1 ?
STAT1 inh: 14; APP 5'UTR act: 157*; STAT1 activator: 87; NF-kB expr up: 1; STAT3 activator: 28; STAT3 inh-1: 85*; STAT3 inh-2: 59*; NFkB inh 2: 45*; STAT1 inh STAT3c: -30

High-throughput results (PubChem)
